Source: ChEMBL document CHEMBL3763066, “Potent μ-Opioid Receptor Agonists from Cyclic Peptides Tyr-c[D-Lys-Xxx-Tyr-Gly]: Synthesis, Biological, and Structural Evaluation” (J Med Chem, 2016)
Where a SMILES comes first, the peptide text is derived from it. Bridges are numbered along the chain shown (N, C = ends). [ ]: non-standard residue; d: D form. 2Abz = Nc1ccccc1C(=O)O; Dap = NC[C@H](N)C(=O)O

Target: Delta-type opioid receptor (Rattus norvegicus, UniProt P33533)
Test: Displacement of [3H]DPDPE from rat cortical DOR after […] by liquid scintillation counting method

Delta-type opioid receptor, sequence (P33533 whole entry): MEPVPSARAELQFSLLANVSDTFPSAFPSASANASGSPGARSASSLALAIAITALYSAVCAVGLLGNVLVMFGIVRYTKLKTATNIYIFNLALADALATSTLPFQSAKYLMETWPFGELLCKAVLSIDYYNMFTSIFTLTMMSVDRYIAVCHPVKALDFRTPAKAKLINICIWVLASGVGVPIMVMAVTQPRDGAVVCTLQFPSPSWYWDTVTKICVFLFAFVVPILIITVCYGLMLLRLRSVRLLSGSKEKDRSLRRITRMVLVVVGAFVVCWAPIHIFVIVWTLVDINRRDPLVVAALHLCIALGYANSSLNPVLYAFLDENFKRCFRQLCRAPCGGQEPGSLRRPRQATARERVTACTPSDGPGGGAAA

SMILES | Ki
N[C@@H](Cc1ccc(O)cc1)C(=O)N[C@@H]1CCCCNC(=O)CNC(=O)[C@H](Cc2ccc(O)cc2)NC(=O)[C@H](Cc2ccccc2)NC1=O | 39 nM
N=C(N)NCCC[C@@H]1NC(=O)[C@H](NC(=O)[C@@H](N)Cc2ccc(O)cc2)CCCCNC(=O)CNC(=O)[C@H](Cc2ccc(O)cc2)NC1=O | > 10000 nM
N[C@@H](Cc1ccc(O)cc1)C(=O)N[C@@H]1CCCCNC(=O)CNC(=O)[C@H](Cc2ccc(O)cc2)NC(=O)[C@H](Cc2cccnc2)NC1=O | 1280 nM
N[C@@H](Cc1ccc(O)cc1)C(=O)N[C@@H]1CCCCNC(=O)CNC(=O)[C@H](Cc2ccc(O)cc2)NC(=O)[C@H](Cc2ccc(O)cc2)NC1=O | 171 nM
N[C@@H](Cc1ccc(O)cc1)C(=O)N[C@@H]1CCCCNC(=O)CNC(=O)[C@H](Cc2ccc(O)cc2)NC(=O)[C@H](Cc2ccncc2)NC1=O | 2270 nM
NC(=O)NCCC[C@@H]1NC(=O)[C@H](NC(=O)[C@@H](N)Cc2ccc(O)cc2)CCCCNC(=O)CNC(=O)[C@H](Cc2ccc(O)cc2)NC1=O | 3320 nM
N[C@@H](Cc1ccc(O)cc1)C(=O)N[C@@H]1CCCCNC(=O)CNC(=O)[C@H](Cc2ccc(O)cc2)NC(=O)[C@H](Cc2c[nH]c3ccccc23)NC1=O | 99 nM

Target: T1, Mu-type opioid receptor (Homo sapiens, UniProt P35372)
Test: Potency index, ratio of morphine EC50 to compound EC50 for human MOR
In short: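 CHO cells expressing human MOR were seeded 1 day before the assay. Cells were loaded with membrane-potential blue dye in HBSS/20 mM HEPES pH 7.4 for 45 min at 37 °C, then compound was added. Fluorescence (ex 530, em 550–565 nm) was read every 3 s for 60 s, taking maximum minus minimum response. The index is morphine EC50 divided by compound EC50.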

T1 sequence (P35372 whole entry): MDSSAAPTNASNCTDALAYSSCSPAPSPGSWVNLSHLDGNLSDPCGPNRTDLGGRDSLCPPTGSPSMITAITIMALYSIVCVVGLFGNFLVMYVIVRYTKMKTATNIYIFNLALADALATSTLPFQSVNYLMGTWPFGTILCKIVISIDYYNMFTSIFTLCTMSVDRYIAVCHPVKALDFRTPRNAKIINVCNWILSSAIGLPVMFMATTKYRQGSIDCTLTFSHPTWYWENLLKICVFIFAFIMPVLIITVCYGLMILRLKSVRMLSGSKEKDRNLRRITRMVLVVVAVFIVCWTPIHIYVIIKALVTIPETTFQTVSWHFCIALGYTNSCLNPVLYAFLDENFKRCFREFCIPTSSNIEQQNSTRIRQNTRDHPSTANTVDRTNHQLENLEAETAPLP

SMILES | Ratio EC50
N[C@@H](Cc1ccc(O)cc1)C(=O)N[C@@H]1CCCCNC(=O)CNC(=O)[C@H](Cc2ccc(O)cc2)NC(=O)[C@H](Cc2ccccc2)NC1=O | 3

Target: T1, Mu-type opioid receptor
Assay type: cell-based, CHO

SMILES | IC50
N[C@@H](Cc1ccc(O)cc1)C(=O)N[C@@H]1CCCCNC(=O)CNC(=O)[C@H](Cc2ccc(O)cc2)NC(=O)[C@H](Cc2ccccc2)NC1=O | 2.3 nM
N=C(N)NCCC[C@@H]1NC(=O)[C@H](NC(=O)[C@@H](N)Cc2ccc(O)cc2)CCCCNC(=O)CNC(=O)[C@H](Cc2ccc(O)cc2)NC1=O | 131 nM
N[C@@H](Cc1ccc(O)cc1)C(=O)N[C@@H]1CCCCNC(=O)CNC(=O)[C@H](Cc2ccc(O)cc2)NC(=O)[C@H](Cc2cccnc2)NC1=O | 11.1 nM
N[C@@H](Cc1ccc(O)cc1)C(=O)N[C@@H]1CCCCNC(=O)CNC(=O)[C@H](Cc2ccc(O)cc2)NC(=O)[C@H](Cc2ccc(O)cc2)NC1=O | 70.4 nM
N[C@@H](Cc1ccc(O)cc1)C(=O)N[C@@H]1CCCCNC(=O)CNC(=O)[C@H](Cc2ccc(O)cc2)NC(=O)[C@H](Cc2ccncc2)NC1=O | 32 nM
NC(=O)NCCC[C@@H]1NC(=O)[C@H](NC(=O)[C@@H](N)Cc2ccc(O)cc2)CCCCNC(=O)CNC(=O)[C@H](Cc2ccc(O)cc2)NC1=O | 66.9 nM
N[C@@H](Cc1ccc(O)cc1)C(=O)N[C@@H]1CCCCNC(=O)CNC(=O)[C@H](Cc2ccc(O)cc2)NC(=O)[C@H](Cc2c[nH]c3ccccc23)NC1=O | 24 nM

Target: Mu-type opioid receptor (Rattus norvegicus, UniProt P33535)
Test: Displacement of [3H]DAMGO from rat cortical MOR by liquid scintillation counting method

Mu-type opioid receptor (Rattus norvegicus, UniProt P33535), sequence (P33535 whole entry): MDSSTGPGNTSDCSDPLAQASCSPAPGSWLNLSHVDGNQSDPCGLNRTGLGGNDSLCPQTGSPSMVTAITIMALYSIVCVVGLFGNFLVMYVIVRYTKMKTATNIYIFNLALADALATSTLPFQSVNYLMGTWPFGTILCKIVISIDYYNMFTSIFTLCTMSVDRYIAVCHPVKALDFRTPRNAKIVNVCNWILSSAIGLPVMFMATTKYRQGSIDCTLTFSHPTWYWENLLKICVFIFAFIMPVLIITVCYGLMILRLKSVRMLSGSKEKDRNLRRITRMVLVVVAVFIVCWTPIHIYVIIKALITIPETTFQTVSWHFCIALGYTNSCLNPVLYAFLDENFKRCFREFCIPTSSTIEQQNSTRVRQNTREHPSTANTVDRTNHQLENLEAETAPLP

SMILES | Ki
N[C@@H](Cc1ccc(O)cc1)C(=O)N[C@@H]1CCCCNC(=O)CNC(=O)[C@H](Cc2ccc(O)cc2)NC(=O)[C@H](Cc2ccccc2)NC1=O | 0.99 nM
N=C(N)NCCC[C@@H]1NC(=O)[C@H](NC(=O)[C@@H](N)Cc2ccc(O)cc2)CCCCNC(=O)CNC(=O)[C@H](Cc2ccc(O)cc2)NC1=O | 17.4 nM
N[C@@H](Cc1ccc(O)cc1)C(=O)N[C@@H]1CCCCNC(=O)CNC(=O)[C@H](Cc2ccc(O)cc2)NC(=O)[C@H](Cc2cccnc2)NC1=O | 1.95 nM
N[C@@H](Cc1ccc(O)cc1)C(=O)N[C@@H]1CCCCNC(=O)CNC(=O)[C@H](Cc2ccc(O)cc2)NC(=O)[C@H](Cc2ccc(O)cc2)NC1=O | 114 nM
N[C@@H](Cc1ccc(O)cc1)C(=O)N[C@@H]1CCCCNC(=O)CNC(=O)[C@H](Cc2ccc(O)cc2)NC(=O)[C@H](Cc2ccncc2)NC1=O | 9.21 nM
NC(=O)NCCC[C@@H]1NC(=O)[C@H](NC(=O)[C@@H](N)Cc2ccc(O)cc2)CCCCNC(=O)CNC(=O)[C@H](Cc2ccc(O)cc2)NC1=O | 9.04 nM
N[C@@H](Cc1ccc(O)cc1)C(=O)N[C@@H]1CCCCNC(=O)CNC(=O)[C@H](Cc2ccc(O)cc2)NC(=O)[C@H](Cc2c[nH]c3ccccc23)NC1=O | 1.99 nM

System: not listed separately
Test: Selectivity ratio of Ki for guinea pig KOR to Ki for rat cortical MOR
In short: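 KOR: guinea pig cortex and cerebellum membranes in 50 mM Tris pH 7.4, 10 mM MgCl2, 200 μM PMSF, with 2 nM [3H]U69,593, 2 h at 25 °C; U50,488 defined nonspecific binding. […] Both used GF/B filtration and scintillation counting. The ratio is Ki(KOR)/Ki(MOR).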

SMILES | Ratio Ki
N[C@@H](Cc1ccc(O)cc1)C(=O)N[C@@H]1CCCCNC(=O)CNC(=O)[C@H](Cc2ccc(O)cc2)NC(=O)[C@H](Cc2ccccc2)NC1=O | 4520
N=C(N)NCCC[C@@H]1NC(=O)[C@H](NC(=O)[C@@H](N)Cc2ccc(O)cc2)CCCCNC(=O)CNC(=O)[C@H](Cc2ccc(O)cc2)NC1=O | 406
Nc1ccccc1C(=O)NC[C@@H]1NC(=O)[C@H](NC(=O)[C@@H](N)Cc2ccc(O)cc2)CCCCNC(=O)CNC(=O)[C@H](Cc2ccc(O)cc2)NC1=O (H-Y[dK][Dap](2Abz)YG; lactam 2-C) | 231
N[C@@H](Cc1ccc(O)cc1)C(=O)N[C@@H]1CCCCNC(=O)CNC(=O)[C@H](Cc2ccc(O)cc2)NC(=O)[C@H](Cc2cccnc2)NC1=O | 1320
N[C@@H](Cc1ccc(O)cc1)C(=O)N[C@@H]1CCCCNC(=O)CNC(=O)[C@H](Cc2ccc(O)cc2)NC(=O)[C@H](Cc2ccc(O)cc2)NC1=O | > 324
N[C@@H](Cc1ccc(O)cc1)C(=O)N[C@@H]1CCCCNC(=O)CNC(=O)[C@H](Cc2ccc(O)cc2)NC(=O)[C@H](Cc2ccncc2)NC1=O | 1100
NC(=O)NCCC[C@@H]1NC(=O)[C@H](NC(=O)[C@@H](N)Cc2ccc(O)cc2)CCCCNC(=O)CNC(=O)[C@H](Cc2ccc(O)cc2)NC1=O | 760
N[C@@H](Cc1ccc(O)cc1)C(=O)N[C@@H]1CCCCNC(=O)CNC(=O)[C@H](Cc2ccc(O)cc2)NC(=O)[C@H](Cc2c[nH]c3ccccc23)NC1=O | 2940

Target: Kappa-type opioid receptor (Cavia porcellus, UniProt P41144)
Test: Displacement of [3H]U69,593 from guinea pig KOR after 2 hrs by liquid scintillation counting method

Kappa-type opioid receptor, sequence (P41144 whole entry): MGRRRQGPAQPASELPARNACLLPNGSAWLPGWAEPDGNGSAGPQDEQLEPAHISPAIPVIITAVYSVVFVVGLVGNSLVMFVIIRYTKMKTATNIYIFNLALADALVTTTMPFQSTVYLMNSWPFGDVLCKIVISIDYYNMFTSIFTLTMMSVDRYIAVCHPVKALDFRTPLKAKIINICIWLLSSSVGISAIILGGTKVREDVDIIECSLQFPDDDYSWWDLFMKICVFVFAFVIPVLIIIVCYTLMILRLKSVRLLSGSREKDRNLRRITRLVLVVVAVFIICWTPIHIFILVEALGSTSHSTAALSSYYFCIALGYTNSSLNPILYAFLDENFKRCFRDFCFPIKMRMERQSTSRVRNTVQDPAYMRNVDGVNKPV

SMILES | Ki
N[C@@H](Cc1ccc(O)cc1)C(=O)N[C@@H]1CCCCNC(=O)CNC(=O)[C@H](Cc2ccc(O)cc2)NC(=O)[C@H](Cc2ccccc2)NC1=O | 4.45 µM
N=C(N)NCCC[C@@H]1NC(=O)[C@H](NC(=O)[C@@H](N)Cc2ccc(O)cc2)CCCCNC(=O)CNC(=O)[C@H](Cc2ccc(O)cc2)NC1=O | 8.53 µM
Nc1ccccc1C(=O)NC[C@@H]1NC(=O)[C@H](NC(=O)[C@@H](N)Cc2ccc(O)cc2)CCCCNC(=O)CNC(=O)[C@H](Cc2ccc(O)cc2)NC1=O (H-Y[dK][Dap](2Abz)YG; lactam 2-C) | 3.23 µM
N[C@@H](Cc1ccc(O)cc1)C(=O)N[C@@H]1CCCCNC(=O)CNC(=O)[C@H](Cc2ccc(O)cc2)NC(=O)[C@H](Cc2cccnc2)NC1=O | 5.33 µM
N[C@@H](Cc1ccc(O)cc1)C(=O)N[C@@H]1CCCCNC(=O)CNC(=O)[C@H](Cc2ccc(O)cc2)NC(=O)[C@H](Cc2ccc(O)cc2)NC1=O | > 10 µM
N[C@@H](Cc1ccc(O)cc1)C(=O)N[C@@H]1CCCCNC(=O)CNC(=O)[C@H](Cc2ccc(O)cc2)NC(=O)[C@H](Cc2ccncc2)NC1=O | > 10 µM
NC(=O)NCCC[C@@H]1NC(=O)[C@H](NC(=O)[C@@H](N)Cc2ccc(O)cc2)CCCCNC(=O)CNC(=O)[C@H](Cc2ccc(O)cc2)NC1=O | 8.43 µM
N[C@@H](Cc1ccc(O)cc1)C(=O)N[C@@H]1CCCCNC(=O)CNC(=O)[C@H](Cc2ccc(O)cc2)NC(=O)[C@H](Cc2c[nH]c3ccccc23)NC1=O | 8.16 µM

Species: Rattus norvegicus
Test: Selectivity ratio of Ki for rat cortical DOR to Ki for rat cortical MOR

SMILES | Ratio Ki
N[C@@H](Cc1ccc(O)cc1)C(=O)N[C@@H]1CCCCNC(=O)CNC(=O)[C@H](Cc2ccc(O)cc2)NC(=O)[C@H](Cc2ccccc2)NC1=O | 39
N=C(N)NCCC[C@@H]1NC(=O)[C@H](NC(=O)[C@@H](N)Cc2ccc(O)cc2)CCCCNC(=O)CNC(=O)[C@H](Cc2ccc(O)cc2)NC1=O | > 805
Nc1ccccc1C(=O)NC[C@@H]1NC(=O)[C@H](NC(=O)[C@@H](N)Cc2ccc(O)cc2)CCCCNC(=O)CNC(=O)[C@H](Cc2ccc(O)cc2)NC1=O (H-Y[dK][Dap](2Abz)YG; lactam 2-C) | 62
N[C@@H](Cc1ccc(O)cc1)C(=O)N[C@@H]1CCCCNC(=O)CNC(=O)[C@H](Cc2ccc(O)cc2)NC(=O)[C@H](Cc2cccnc2)NC1=O | 658
N[C@@H](Cc1ccc(O)cc1)C(=O)N[C@@H]1CCCCNC(=O)CNC(=O)[C@H](Cc2ccc(O)cc2)NC(=O)[C@H](Cc2ccc(O)cc2)NC1=O | 1.5
N[C@@H](Cc1ccc(O)cc1)C(=O)N[C@@H]1CCCCNC(=O)CNC(=O)[C@H](Cc2ccc(O)cc2)NC(=O)[C@H](Cc2ccncc2)NC1=O | 247
NC(=O)NCCC[C@@H]1NC(=O)[C@H](NC(=O)[C@@H](N)Cc2ccc(O)cc2)CCCCNC(=O)CNC(=O)[C@H](Cc2ccc(O)cc2)NC1=O | 367
N[C@@H](Cc1ccc(O)cc1)C(=O)N[C@@H]1CCCCNC(=O)CNC(=O)[C@H](Cc2ccc(O)cc2)NC(=O)[C@H](Cc2c[nH]c3ccccc23)NC1=O | 50
